Data from ChEMBL document CHEMBL1212846, “Synthesis and in vivo evaluation of [11C]tariquidar, a positron emission tomography radiotracer based on a third-generation P-glycoprotein inhibitor” (Bioorg Med Chem, 2010).
Values belong to the compound of their own block, whether it stands above or below them. Active and inactive are the calls of the source. The calls are words filed in the database; no cut-off is given here.

Key:
[1] = system: Brain; experiment: Biodistribution in mouse brain; type: ADME, organism-based; conditions: in vivo
How it was run: (§1)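 Mice (wild-type, Mdr1a/b(−/−), Bcrp1(−/−), Mdr1a/b(−/−)Bcrp1(−/−); n = 3 per type) under isoflurane anaesthesia, warmed to about 38 °C. Whole-brain SUV taken at 25 min. Brain-to-blood ratio = individual brain SUV ÷ mean whole-blood SUV from separate groups, with blood drawn retro-orbitally at 25 min and gamma-counted.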

[2] = biological target: T1, Broad substrate specificity ATP-binding cassette transporter ABCG2 (Homo sapiens, UniProt Q9UNQ0); experiment: Inhibition of BCRP
T1 sequence (Q9UNQ0 whole entry): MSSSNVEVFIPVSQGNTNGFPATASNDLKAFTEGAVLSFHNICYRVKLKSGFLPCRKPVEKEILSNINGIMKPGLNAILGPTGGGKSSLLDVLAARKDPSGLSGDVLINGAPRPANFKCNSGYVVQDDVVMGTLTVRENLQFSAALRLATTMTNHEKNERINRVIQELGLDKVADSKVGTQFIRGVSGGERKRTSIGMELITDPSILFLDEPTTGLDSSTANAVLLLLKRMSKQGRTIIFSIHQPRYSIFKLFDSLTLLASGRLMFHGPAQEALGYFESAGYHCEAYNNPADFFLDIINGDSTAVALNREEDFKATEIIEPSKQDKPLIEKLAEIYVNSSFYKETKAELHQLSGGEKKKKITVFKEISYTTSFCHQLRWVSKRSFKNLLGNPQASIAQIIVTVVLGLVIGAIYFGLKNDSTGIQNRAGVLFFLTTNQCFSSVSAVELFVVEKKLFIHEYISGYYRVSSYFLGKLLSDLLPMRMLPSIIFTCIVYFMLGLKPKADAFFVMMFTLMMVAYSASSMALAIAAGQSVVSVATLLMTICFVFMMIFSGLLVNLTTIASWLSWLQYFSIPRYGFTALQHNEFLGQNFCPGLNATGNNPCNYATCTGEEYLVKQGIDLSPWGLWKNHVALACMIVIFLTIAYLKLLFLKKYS

[3] = Inhibition of MRP
[4] = Ratio of drug level from brain to blood in wild type FVB mouse; type: ADME, tissue-based; conditions: brain and blood
How it was run: (§2)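 Single 60-min dynamic PET scan, whole brain outlined, SUV read at 25 min. Venous blood drawn retro-orbitally at 25 min in separate groups, gamma-counted and decay-corrected. Brain SUV of each animal divided by mean blood SUV of that group.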

[5] = Ratio of drug level from brain to blood in MDR1a/b deficient FVB mouse; type: ADME, tissue-based; conditions: brain and blood; how it was run: as §1
[6] = system: Brain; experiment: Decrease in binding in MDR1a/b and BCRP1 deficient FVB mouse brain; conditions: in vitro
[7] = system: Brain; experiment: Decrease in binding in BCRP1 deficient FVB mouse brain; conditions: in vitro
[8] = system: Brain; experiment: Drug uptake in rat brain after 0.5 to 1.3 mins; type: ADME, tissue-based; conditions: in vivo
How it was run: (§3)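 Naïve rats under isoflurane anaesthesia (1.5–2% maintenance), warmed to about 38 °C, with femoral artery and vein catheters. Baseline dynamic PET, whole-brain TACs expressed as SUV. Arterial blood sampled frequently and gamma-counted.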

[9] = Ratio of drug level from brain to blood in MDR1a/b and BCRP1 deficient FVB mouse; type: ADME, tissue-based; how it was run: as §1
[10] = Ratio of drug level from brain to blood in BCRP1 deficient FVB mouse; type: ADME, tissue-based; conditions: brain and blood; how it was run: as §2
[11] = system: Brain; experiment: Decrease in binding in MDR1a/b deficient FVB mouse brain; conditions: in vitro
[12] = system: Brain; experiment: Drug uptake in rat brain at 15 mg/kg, iv after 60 mins post-radiotracer administration; type: ADME, organism-based; design: dose 15 mg/kg, route intravenous; conditions: in vivo, 1 h
[13] = system: Brain; experiment: Drug uptake in rat brain at 5 mg/kg, iv after 60 mins post-radiotracer administration; type: ADME, organism-based; design: dose 5 mg/kg, route intravenous; conditions: in vivo, 1 h
[14] = system: Brain; experiment: Drug uptake in rat brain after 25 mins; type: ADME, tissue-based; conditions: in vivo; how it was run: as §3

Activity [1]: 24% | inhibition (INH) [2]: Active | inhibition [3]: Active
Compound: COc1cc2c(cc1OC)CN(CCc1ccc(NC(=O)c3cc(OC)c(OC)cc3NC(=O)c3cnc4ccccc4c3)cc1)CC2 [TARIQUIDAR]

Kp [4]: 1 | Kp [5]: 3.4 | % decrease in binding [6]: 46% | % decrease in binding [7]: 41% | SUV [8]: 0.71 | Kp [9]: 14.5 | Kp [10]: 1.8 | % decrease in binding [11]: 49%
Compound: COc1cc2c(cc1OC)CN(CCc1ccc(NC(=O)c3cc(O[11CH3])c(OC)cc3NC(=O)c3cnc4ccccc4c3)cc1)CC2 [[11C]TARIQUIDAR]

SUV [12]: 0.43 | SUV [13]: 0.71 | SUV [14]: 0.19
Compound: COc1cc2c(cc1OC)CN(CCc1ccc(NC(=O)c3cccc4c(=O)c5cccc(OC)c5[nH]c34)cc1)CC2 [ELACRIDAR]
